# CHRM1 agonist = agonists of human M1 muscarinic receptor. P11229. hit rate 0.33% among 360,000. CHO-K1 hM1, Fluo-8 calcium fluorescence, agonist mode; 0% DMSO, 100% acetylcholine EC100. activation, % at 3 µM;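 active means activation above the run's mean compound activation plus 3 SD, cut at about 16% in these data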;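 further: peak over basal fluorescence ratio within a 140 s kinetic read after compound addition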
# Target sequence (P11229 whole entry, looked up): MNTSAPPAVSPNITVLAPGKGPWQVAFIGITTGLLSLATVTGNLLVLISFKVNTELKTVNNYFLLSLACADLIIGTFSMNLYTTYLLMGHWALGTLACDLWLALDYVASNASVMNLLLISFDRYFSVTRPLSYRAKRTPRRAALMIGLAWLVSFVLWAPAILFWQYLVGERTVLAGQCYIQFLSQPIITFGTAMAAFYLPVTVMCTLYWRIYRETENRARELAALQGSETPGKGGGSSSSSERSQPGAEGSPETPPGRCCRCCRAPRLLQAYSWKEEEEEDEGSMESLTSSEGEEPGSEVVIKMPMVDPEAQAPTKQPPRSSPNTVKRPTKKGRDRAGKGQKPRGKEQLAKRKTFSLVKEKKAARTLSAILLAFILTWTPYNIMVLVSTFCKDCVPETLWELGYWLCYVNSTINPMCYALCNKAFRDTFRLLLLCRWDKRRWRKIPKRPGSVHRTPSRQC
# M1 PAM = human CHRM1 positive allosteric modulation. P11229. hit rate 0.088% among 360,000. CHO-K1 hM1, Fluo-8 calcium fluorescence, ACh EC20; 0% = ACh EC20, 100% = maximal ACh. activation, % at 3 µM. AID 588819; in the data active means activation above about 19%, passing the limit was not always enough
# CHRM1 antagonist = blocks human M1 muscarinic receptor | inhibition, % at 3 µM | P11229 | CHO-K1 hM1, Fluo-8 calcium fluorescence, ACh EC80 antagonist | hit rate 1.3% among 360,000;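 active means percent inhibition above its own plate's cutoff, namely the mean of that plate's compound wells plus 3 SD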;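 further: peak over basal fluorescence ratio during 140 s after agonist addition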
# M5 PAM = CHRM5 positive allosteric modulation; P08912; CHO-K1 hM5, Fluo-8 calcium, ACh EC20 PAM; 0% = ACh EC20, 100% = ACh EC100; activation, % at 3 µM; hit rate 0.3% among 360,000; AID 624038;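 active means activation above the run cutoff, the mean activation of all test compounds plus 3 SD, cut at about 18% in these data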
#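 Replicates: One well per compound, no replicates | System: Human M5 receptor in CHO-K1 cells | Benchmarks: Low control EC20 acetylcholine (0%), high control EC100 acetylcholine (100%) | Probe or stimulus: Acetylcholine, EC20 level | Times: Fluo-8 loading 80 min at 37 °C plus 30 min room temperature | Signal: Intracellular calcium via Fluo-8 fluorescence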
# M5 antag = CHRM5 antagonism in calcium assay | P08912 | AID 624040 | hit rate 0.59% among 360,000 | inhibition, % at 3 µM | CHO-hM5 cells, Fluo-8 calcium fluorescence, ACh EC80;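 active means inhibition above a per-plate cutoff, the mean of that plate's test compounds plus 3 SD, cut at about 27% in these data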
# CHRM5 agonist = CHRM5 agonism in calcium assay | CHO-K1 hM5 cells, Fluo-8 calcium fluorescence; 0% DMSO wells, 100% maximal acetylcholine response | activation, % at 3 µM | hit rate 0.19% among 360,000 | AID 624037;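 active means activation above the run's mean over test compounds plus 3 SD, cut at about 23% in these data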;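 further: signal is peak over basal fluorescence ratio across the kinetic read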
# Hits are given with their value; - = inactive. This is a sample that favours compounds with a hit; in the whole collection about 2.2% have one here.
SMILES,CHRM1 agonist,M1 PAM,CHRM1 antagonist,M5 PAM,M5 antag,CHRM5 agonist
O=S(=O)(NC1=NCCC1)c1cccc(NC(=S)NCCc2ccccc2)c1,-,-,-,-,-,-
N[C@@H](Cc1ccccc1)C(=O)N1CCC(C(=O)NCC(=O)NCC(=O)O)CC1,-,-,-,-,-,-
CCN(CC)CCOC(=O)c1ccc(NC(=O)C(C)NC(=O)C23CC4CC(CC(C4)C2)C3)cc1 (configuration not stated),-,-,-,-,-,-
COc1cccc(C(=O)NCC(c2ccc3c(c2)OCO3)N2CCN(c3ccc(F)cc3)CC2)c1 (configuration not stated),-,-,28,-,-,-
CC(=O)Nc1ccc(OCCC[n+]2ccccc2)cc1,-,-,-,-,-,-
CN(C)C(CNC(=O)CN1C(=O)NC2(CCCC2)C1=O)c1ccccc1 (configuration not stated),-,-,47.9,-,-,-
Cc1ccc(OCC(=O)NNC(=S)NC(=O)c2cccs2)c(C)c1,-,-,-,-,-,-
CN1CCN(c2ccc(S(=O)(=O)N3CCCCC3)cc2NC(=O)COc2ccc([N+](=O)[O-])cc2)CC1,-,-,32,-,-,-
COc1ccc(C(=O)NC(C(=O)NCCc2ccc3c(c2)OCCO3)C(C)C)cc1 (configuration not stated),-,-,-,-,-,-
OCCC1CN(CC#Cc2ccccc2)CCN1C1CCCC1 (configuration not stated),-,-,-,-,-,-
CCN(CC)c1ccc(C2C(C(=O)OC)=C(C)NC(C)=C2C(=O)OC)cc1,-,-,37.3,-,-,-
CCC1(c2ccccc2)NC(=O)N(CC(=O)Nc2cc(S(=O)(=O)N3CCCCCC3)ccc2OC)C1=O (configuration not stated),-,-,32,-,-,-
CCn1nnc(-c2ccccc2NS(=O)(=O)c2ccc(S(=O)(=O)N3CCCCCC3)cc2)n1,-,-,-,-,-,-
COc1cc2c(cc1OC)CN(C(=O)C1CCCN1S(=O)(=O)c1ccc(F)cc1)CC2 (configuration not stated),-,-,-,-,-,-
COc1ccccc1C(=O)Nc1cccc2nc(C)ccc12,-,-,-,-,-,-
O=C(O)CC1(CC(=O)Nc2ccc(F)cc2F)CCCCC1,-,-,-,19.3,-,-
O=C(NC(=S)Nc1ccc(CN2CCOCC2)cc1)c1ccc(-c2cccc(Cl)c2)o1,-,-,57.9,-,-,-
CCc1cc(=O)[nH]c(SCc2ccc(C)cc2)n1,-,-,-,-,-,-
O=C(C[n+]1ccccc1)N1c2ccccc2Sc2ccccc21,-,-,100.2,-,98.0,-
CCC(=O)N1N=C(c2cccs2)CC1c1ccco1 (configuration not stated),-,-,-,-,-,-
CCOc1ccc2[nH]c(=O)c(CN(Cc3ccc(C)cc3)C(=O)N3CCCC3)cc2c1,-,-,-,-,31.6,-
COc1cccc(C(=O)C2CCCN(Cc3cccc(OCCO)c3)C2)c1 (configuration not stated),-,-,-,-,-,-
Clc1ccc(OCc2cn3ccccc3n2)c2ncccc12,-,-,-,-,35,-
COC(=O)c1cccc(N(CC(=O)NC2CCCC2)C(=O)CCC(=O)Nc2cc(C)on2)c1,-,-,-,-,-,-
COc1cc(CN2CCN(S(=O)(=O)c3ccccc3)CC2)cc(OC)c1OC,-,-,-,-,-,-
SMILES,CHRM1 agonist,M1 PAM,CHRM1 antagonist,M5 PAM,M5 antag,CHRM5 agonist
CN1CCC(CC(C(=O)N2CCCC2)(c2ccccc2)c2ccccc2)C1 (configuration not stated),-,-,60.5,-,-,-
COCCN1C(=O)N(c2ccc(OC)cc2)C(=O)C1CC(=O)Nc1cccc(F)c1 (configuration not stated),-,-,-,-,-,-
COc1ncnc2c1ncn2CCCN[C@H](C)c1cccc2ccccc12,-,-,-,-,-,-
OC1(C#CCN2CCCC2)c2ccccc2-c2ccccc21,-,-,85.4,-,51.2,-
O=C(COc1ccc(Br)cc1)N(Cc1nnc(-c2ccccc2Cl)o1)C1CC1,-,-,37.4,-,-,-
CCc1noc(C)c1C(=O)OCC(=O)Nc1nc(-c2ccc(F)c(F)c2)cs1,-,-,42,-,-,-
Cc1nnc2sc(SCC(=O)Nc3nccs3)nn2c1=O,-,-,-,-,-,-
COc1cccc(NC(=O)CN(C)C(=O)c2cc(-c3ccc(F)cc3)nc3ccccc23)c1,-,-,27,-,-,-
Clc1ccc(OCCN2CCCCC2)cc1Cl,-,-,29,-,-,-
CCN1CCN(Cc2ccc(NC(=O)CC3Oc4ccc(C)cc4NC3=O)cc2)CC1 (configuration not stated),-,-,40.4,-,-,-
CCCCNC(=O)CSc1nnc(Cc2ccc(Cl)c(Cl)c2)c(=O)[nH]1,-,-,-,-,-,-
C[C@@H]1CCCCO[C@H](CN(C)S(=O)(=O)c2cccs2)[C@H](C)CN([C@@H](C)CO)C(=O)c2cc(NC(=O)NC3CCCCC3)ccc2O1,-,-,-,-,-,-
CC12CCC(=O)N1C(C(=O)NCCc1ccc(S(N)(=O)=O)cc1)CS2 (configuration not stated),-,-,-,-,-,-
Cn1nc(OC(=O)Nc2cccc(Cl)c2)cc1C(F)(F)F,-,-,-,-,27.4,-
CC(=O)Nc1ccc(-n2cnnn2)cc1,-,-,-,-,-,-
CCOc1ccccc1N(CC(=O)NCC1CCCO1)C(=O)CCC(=O)Nc1cc(C)on1 (configuration not stated),-,-,-,-,-,-
Cc1cc(=O)[nH]c(SCC(=O)N2CCN(C(c3ccccc3)c3ccccc3)CC2)n1,-,-,52,-,32,-
Cc1nn(CC(=O)NCCN2CCCCC2C)c(=O)c2cc(-c3ccccc3)nn12 (configuration not stated),-,-,-,32,-,-
CC(=O)c1ccc(N2CCN(C(=O)c3ccc(Cl)c(NC4=NC5CS(=O)(=O)CC5S4)c3)CC2)cc1 (configuration not stated),-,-,-,21,29,-
Cc1ccc(C)c(NC(=S)N2C3CCCC2CC(NC(=O)C2CC2)C3)c1 (configuration not stated),-,-,38,-,-,-
CCCCCCS(=O)[C@H]1CS(=O)(=O)C[C@@H]1S(=O)CCCCCC (some centres not stated),-,-,19.5,-,-,-
Cc1ccc(NC(=O)c2sc3ncn(CC(=O)N4CCN(c5ccccn5)CC4)c(=O)c3c2C)cc1F,-,-,-,-,-,-
Cc1ccc(CNC(=O)CCc2nc3ccccc3c(=O)[nH]2)cc1,-,-,-,36,-,-
